The source made the active and inactive calls. No cut-off for these calls is given here.
How the values were obtained:
Androgen receptor [1] = biological target: T1, Androgen receptor (Homo sapiens, UniProt P10275); assay: Inhibition of BF3 site of androgen receptor in human LNCAP cells expressing ARR2PB after 3 days by eGFP transcriptional assay; assay type: cell-based
T1 sequence (P10275 whole entry): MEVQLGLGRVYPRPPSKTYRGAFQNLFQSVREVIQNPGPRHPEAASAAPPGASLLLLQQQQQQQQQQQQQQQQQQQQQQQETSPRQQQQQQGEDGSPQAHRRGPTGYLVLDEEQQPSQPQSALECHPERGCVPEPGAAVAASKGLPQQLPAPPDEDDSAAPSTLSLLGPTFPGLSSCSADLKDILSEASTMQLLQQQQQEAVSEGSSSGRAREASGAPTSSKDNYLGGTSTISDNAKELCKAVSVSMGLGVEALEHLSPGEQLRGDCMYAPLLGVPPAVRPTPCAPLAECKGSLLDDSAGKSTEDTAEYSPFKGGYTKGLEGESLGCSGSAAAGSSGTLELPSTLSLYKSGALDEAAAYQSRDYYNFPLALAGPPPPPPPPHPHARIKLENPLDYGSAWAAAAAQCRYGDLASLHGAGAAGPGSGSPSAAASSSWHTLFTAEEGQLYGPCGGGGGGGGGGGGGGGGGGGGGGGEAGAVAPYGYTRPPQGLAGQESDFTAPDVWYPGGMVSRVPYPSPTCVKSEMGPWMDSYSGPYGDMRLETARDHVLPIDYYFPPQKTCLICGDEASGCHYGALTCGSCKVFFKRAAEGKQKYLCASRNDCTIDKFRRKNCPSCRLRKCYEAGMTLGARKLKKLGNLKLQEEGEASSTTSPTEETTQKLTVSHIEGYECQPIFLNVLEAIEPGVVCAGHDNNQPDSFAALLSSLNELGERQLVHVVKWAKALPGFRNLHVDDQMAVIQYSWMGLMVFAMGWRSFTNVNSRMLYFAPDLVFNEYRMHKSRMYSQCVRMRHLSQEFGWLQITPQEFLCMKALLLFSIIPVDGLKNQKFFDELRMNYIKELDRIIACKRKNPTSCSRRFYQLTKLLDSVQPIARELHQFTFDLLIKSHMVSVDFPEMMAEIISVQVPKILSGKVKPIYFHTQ

PC-3 = assay: Cytotoxicity against AR independent human PC3 cells assessed as growth inhibition at 6 uM after 4 days; assay type: functional, cell-based
Method in brief: (§1)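 Viability read after a 4-day incubation with compound at 6 µM in LNCaP, enzalutamide-resistant LNCaP-derived and AR-independent PC3 prostate cancer cells; data given as mean ± SEM.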

Androgen receptor [2] = biological target: T1, Androgen receptor; assay type: cell-based, LNCaP
Androgen receptor [3] = biological target: T1, Androgen receptor; assay: Inhibition of BF3 site of androgen receptor in human LNCAP cells expressing ARR2PB assessed as reduction in PSA level after 3 days; assay type: cell-based
[4] = biological target: T2, Estrogen receptor (Homo sapiens) (UniProt P03372); assay: Inhibition of estrogen receptor alpha in human MCF7 cells at 1 to 10 uM after 3 days by luciferase reporter gene assay; assay type: cell-based
T2 sequence (whole entry): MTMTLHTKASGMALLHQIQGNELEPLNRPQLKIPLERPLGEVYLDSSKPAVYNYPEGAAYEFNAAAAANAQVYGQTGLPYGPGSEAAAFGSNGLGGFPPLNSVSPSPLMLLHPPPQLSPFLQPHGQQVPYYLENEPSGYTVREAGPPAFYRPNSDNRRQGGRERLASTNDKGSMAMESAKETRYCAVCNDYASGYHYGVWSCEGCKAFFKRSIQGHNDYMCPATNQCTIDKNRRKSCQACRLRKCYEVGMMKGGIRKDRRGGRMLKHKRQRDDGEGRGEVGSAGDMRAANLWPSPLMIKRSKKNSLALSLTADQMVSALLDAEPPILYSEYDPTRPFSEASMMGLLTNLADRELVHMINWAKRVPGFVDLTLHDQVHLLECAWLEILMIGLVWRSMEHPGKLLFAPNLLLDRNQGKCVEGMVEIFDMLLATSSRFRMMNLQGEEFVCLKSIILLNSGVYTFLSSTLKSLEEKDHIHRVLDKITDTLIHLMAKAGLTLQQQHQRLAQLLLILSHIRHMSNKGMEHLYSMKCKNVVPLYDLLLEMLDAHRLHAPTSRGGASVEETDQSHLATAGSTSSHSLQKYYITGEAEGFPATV
Method in brief: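 MCF-7 cells were kept 5 days in phenol-red-free RPMI 1640 with 10% CSS, then seeded. After 24 h they were transfected with a luciferase plasmid driven by a consensus estrogen response element. Next day they were treated with 1 nM E2 plus test compound (10 µM final) in 0.1% EtOH/0.1% DMSO. Cells were lysed 24 h later and luminescence read.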

LNCaP [5] = assay: Cytotoxicity against human LNCAP cells assessed as growth inhibition at 6 uM after 4 days; assay type: functional, cell-based; method in brief: as §1
LNCaP [6] = assay: Cytotoxicity against enzalutamide-resistant human LNCAP cells assessed as growth inhibition at 6 uM after 4 days; assay type: functional, cell-based; method in brief: as §1

| IC50 (Androgen receptor [1]) [µM] | Compound | further results |
| --- | --- | --- |
| > 200 | Cc1cccc(OCCSc2nc3ccccc3n2CCC(=O)O)c1 |  |
| 12 | c1ccc(CCCSc2nc3ccccc3[nH]2)cc1 |  |
| > 200 | CC(C)(C)c1cccc(OCCSc2nc3ccccc3n2CC(=O)O)c1 |  |
| 5.4 | c1ccc(OCCSc2cc3ccccc3[nH]2)cc1 |  |
| > 200 | c1ccc(OCCNc2nc3ccccc3[nH]2)cc1 |  |
| > 200 | Cc1ccc(OCCSc2nc3ccccc3n2CC(=O)O)cc1C |  |
| 14.1 | CCOC(=O)Cn1c(SCCOc2cccc(C)c2)nc2ccccc21 |  |
| 2.7 | Cc1cccc(C)c1OCCSc1nc2ccccc2[nH]1 | growth inhibition (GI) (PC-3): inactive; IC50 (Androgen receptor [2]): 6.8 µM; IC50 (Androgen receptor [3]): 1.9 µM; inhibition [4]: inactive; growth inhibition (GI) (LNCaP [5]): Active; growth inhibition (GI) (LNCaP [6]): Active |
| > 200 | CCc1cccc(OCCSc2nc3ccccc3n2CCC(=O)O)c1 |  |
| > 200 | C=CCn1c(SCCOc2ccccc2)nc2ccccc21 |  |
| 45 | Cc1cccc(OCCSc2nc3ccccc3n2C)c1 |  |
| > 200 | CCc1cccc(OCCSc2nc3ccccc3n2CC(=O)OC)c1 |  |
| 24.1 | COCCn1c(SCCOc2cccc(C)c2)nc2ccccc21 |  |
| 40.3 | CCOC(=O)Cn1c(SCCOc2ccc(C)c(C)c2)nc2ccccc21 |  |
| 1.8 | Cc1cccc(OCCSc2nc3ccccc3[nH]2)c1 | growth inhibition (GI) (PC-3): inactive; IC50 (Androgen receptor [2]): 13 µM; IC50 (Androgen receptor [3]): 3.3 µM; inhibition [4]: inactive; growth inhibition (GI) (LNCaP [5]): Active; growth inhibition (GI) (LNCaP [6]): Active |
| 13.7 | Cc1cccc(OCCSc2nc3ccccc3n2CC(=O)OC(C)C)c1 |  |
| > 200 | CCN(CC)C(=O)Cn1c(SCCOc2cccc(C)c2)nc2ccccc21 |  |
| > 200 | c1ccc(OCCSc2nc3ccccc3o2)cc1 |  |
| 32.9 | COC(=O)Cn1c(SCCOc2ccc(C)cc2)nc2ccccc21 |  |
| > 200 | CCc1cccc(OCCSc2nc3ccccc3n2CC(=O)O)c1 |  |
| 30.6 | Cc1ccc(OCCSc2nc3ccccc3n2CC(=O)OC(C)C)cc1C |  |
| 62 | NS(=O)(=O)c1ccc(OCCSc2nc3ccccc3[nH]2)cc1 |  |
| 55 | CCOC(=O)Cn1c(SCCOc2cccc(CC)c2)nc2ccccc21 |  |
| > 200 | COC(=O)Cn1c(SCCOc2ccc(C)c(C)c2)nc2ccccc21 |  |
| > 200 | Cc1cccc(OCCSc2nc3ccccc3n2CC(=O)O)c1 |  |
| 19 | Cc1ccccc1OCCSc1nc2ccccc2[nH]1 |  |

Continued, compound first:

| Compound | IC50 (Androgen receptor [1]) [µM] | further results |
| --- | --- | --- |
| Cc1ccc(OCCSc2nc3ccccc3n2CC(=O)OC(C)C)cc1 | 11.1 |  |
| Cc1cccc(OCCSc2nc3ccccc3n2CCOc2ccccc2)c1 | > 200 |  |
| c1ccc(OCCCSc2nc3ccccc3[nH]2)cc1 | > 200 |  |
| NS(=O)(=O)c1cccc2cc(SCCOc3ccccc3)[nH]c12 | 1.5 | growth inhibition (GI) (PC-3): inactive; IC50 (Androgen receptor [2]): 6.4 µM; IC50 (Androgen receptor [3]): 1.6 µM; inhibition [4]: inactive; growth inhibition (GI) (LNCaP [5]): Active; growth inhibition (GI) (LNCaP [6]): Active |
| C=CCc1cccc(OCCSc2nc3ccccc3n2CC(=O)OC)c1 | > 200 |  |
| [O-][S+](CCOc1ccccc1)c1nc2ccccc2[nH]1 (stereo not drawn) | > 200 |  |
| COCCn1c(SCCOc2ccc(C)cc2)nc2ccccc21 | 12.7 |  |
| c1ccc(OCCSc2nc3ccccc3[nH]2)cc1 |  | growth inhibition (GI) (PC-3): inactive; inhibition [4]: inactive; growth inhibition (GI) (LNCaP [5]): inactive; growth inhibition (GI) (LNCaP [6]): inactive |
| CCOc1cccc(OCCSc2nc3ccccc3n2CCOc2ccc(C)cc2)c1 | 22.8 |  |
| Clc1ccc(OCCSc2nc3ccccc3[nH]2)cc1 | 4 |  |
| Cc1ccc(OCCSc2nc3ccccc3n2CC(=O)O)cc1 | 164 |  |
| Clc1cccc(OCCSc2nc3ccccc3[nH]2)c1 | 5 |  |
| OCCn1c(SCCOc2ccccc2)nc2ccccc21 | > 200 |  |
| CCn1c(SCCOc2ccccc2)nc2ccccc21 | 12 |  |
| Cc1ccc(OCCSc2nc3ccccc3n2CCC(=O)O)cc1 | > 200 |  |
| CCOC(=O)Cn1c(SCCOc2cc(C)cc(C)c2)nc2ccccc21 | > 200 |  |
| Cc1cc(C)cc(OCCSc2nc3ccccc3n2CC(=O)O)c1 | > 200 |  |
| O=S(=O)(CCOc1ccccc1)c1nc2ccccc2[nH]1 | > 200 |  |
| O=C(O)CCn1c(SCCOc2ccccc2)nc2ccccc21 | > 200 |  |
| c1ccc(NCCSc2nc3ccccc3[nH]2)cc1 | > 200 |  |
| c1ccc(OCCCc2nc3ccccc3[nH]2)cc1 | > 200 |  |
| CCn1c(SCCOc2cccc(C)c2)nc2ccccc21 | 35 |  |
| Cc1ccc(OCCSc2nc3ccccc3[nH]2)cc1 | 7 |  |
| Cc1cccc(OCCSc2nc3ccccc3n2CC(=O)N2CCOCC2)c1 | > 200 |  |
| Cc1ccc(C)c(OCCSc2nc3ccccc3n2CC(=O)O)c1 | > 200 |  |
| c1ccc(CCSc2nc3ccccc3[nH]2)cc1 | 7.4 |  |
